According to publication PMC3706105 (Breast cancer research and treatment, 2012):

What was measured:
[1] = test system: ATF2; assay: Immunoblot pATF2; type: cell-based, human
Procedure, shortened: (§1)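 MDA-MB-231 cells treated with test compound, e.g. 10 ppm for 1–24 h. For P38 inhibition, cells were pretreated 1 h with SB203580, then co-treated 4 h. Lysed in Tris pH 7.5/NP-40/SDS/deoxycholate buffer with phosphatase and protease inhibitors. 20–50 μg protein resolved by 10 or 12% SDS-PAGE, wet-transferred and blocked in 5% BSA/TBS-Tween. Phospho-specific primaries at 1:1000, HRP secondaries at 1:5,000, chemiluminescent detection; band densitometry.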

[2] = test system: MDA-MB-231 cells; assay: Hoechst33342 nuclear staining; type: cell-based, human; conditions: MDA-MB-231, 5-10 ppm, 24 hours, Hoechst staining
[3] = test system: BJ fibroblast; assay: Cell cycle analysis; type: cell-based; conditions: 5 ppm, 48 hours
[4] = test system: MDA-MB-436; assay: XTT viability assay; type: cell-based, human; conditions: MDA-MB-436, XTT
Procedure, shortened: (§2)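 Seeding in normal growth medium in 96-well plates: 1500 cells/well for MCF10A, MDA-MB-231 and MDA-MB-436, 4000 for MCF-7. Next day, phenol-free DMEM with 10% charcoal-stripped FBS containing final concentrations of test compound or acetone vehicle, the vehicle matched to the highest dose only. After 3 days, XTT reagent 2–3 h at 37 °C. Absorbance at 450 nm minus 750 nm reference and medium blank, expressed as % of control; IC50 interpolated from sigmoidal dose–response curves.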

[5] = test system: T47D; assay: XTT viability assay; type: cell-based, human
[6] = test system: MDA-MB-231; assay: Cell cycle analysis; type: cell-based, human; conditions: 48 hours
[7] = test system: P38 MAPK; assay: Immunoblot pP38; type: cell-based, human; conditions: densitometry of immunoblot
Procedure, shortened: as §1

[8] = test system: MCF10A; assay: XTT viability assay; type: cell-based
[9] = test system: MDA-MB-231; assay: XTT viability assay; type: cell-based, human; conditions: MDA-MB-231, XTT
Procedure, shortened: as §2

[10] = test system: MCF-7; assay: XTT viability assay; type: cell-based, human; conditions: MCF-7, XTT
Procedure, shortened: as §2

[11] = test system: MCF-7 mammospheres; assay: Mammosphere formation; type: cell-based, human; conditions: MCF-7 primary mammospheres
Procedure, shortened: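 MCF-7 cells trypsinised (0.05% trypsin/EDTA), PBS-washed twice and sieved to single cells. Diluted to 10,000 cells/mL in serum-free phenol-red-free MEBM with 5 μg/ml insulin, 20 ng/ml EGF, 20 ng/ml bFGF, 1× B27 and 0.5 μg/ml hydrocortisone, and plated on ultralow-attachment 96-well plates. Next day, test compound (ppm) or 0.6% acetone final vehicle added; medium replenished every 3–4 days. Spheres over size threshold counted per well at 5×; triplicate wells ± SD, paired t-test.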

[12] = test system: MDA-MB-231 cells; assay: XTT viability after timed SL exposure and removal; type: cell-based, human; conditions: MDA-MB-231, 5ppm and 10ppm, XTT at 24 hours
Procedure, shortened: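 MDA-MB-231 cells exposed to test compound at 5 or 10 ppm for 2, 4 or 24 h. Medium was then removed, cells washed, and growth medium without compound added. XTT viability read 24 h after treatment start, as % of vehicle controls, mean ± SD; two-tailed paired Student's t-test against vehicle.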

[13] = test system: MCF-7 mammospheres; assay: Integrity of mature primary mammospheres; type: cell-based, human; conditions: mature MCF-7 mammospheres; for mammosphere numbers (≥100μM), percentage of vehicle treated control: 5 days of treatment, vehicle control 86.7±6.8
[14] = test system: MCF10A; assay: Cell cycle analysis; type: cell-based; conditions: 0.5-10ppm, 48 hours
[15] = test system: MDA-MB-436; assay: Cell cycle analysis; type: cell-based, human; conditions: MDA-MB-436, 10ppm, 48 hours
[16] = test system: MCF-7 secondary mammospheres; assay: XTT viability assay on mammospheres; type: cell-based, human; conditions: 5 days
[17] = test system: MCF-7; assay: Crystal violet growth assay; type: cell-based, human
Procedure, shortened: (§3)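 Cell seeding in 96-well plates was 1500 cells/well (MDA-MB-231, MDA-MB-436, BJ fibroblasts) or 4000 (MCF-7). Next day, phenol-free DMEM with 10% charcoal-stripped FBS plus test compound at 0.5–10 ppm (1.65–33 μM) or acetone vehicle, for up to 10 days. Plates were fixed and stained 15 min with 0.5% crystal violet/25% methanol, washed, dried, and dye eluted in 0.1 M sodium citrate; absorbance 560 nm, % of vehicle, triplicates ± SD. Day-7 IC50 by linear-regression interpolation.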

[18] = test system: MCF-7; assay: Cell cycle analysis; type: cell-based, human; conditions: MCF-7, 10ppm, 48 hours
[19] = test system: MDA-MB-231 mammospheres; assay: Mammosphere formation; type: cell-based, human
Procedure, shortened: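 Single-cell MDA-MB-231 suspensions grown as mammospheres in serum-free phenol-red-free CnT-27 medium with growth additives on ultralow-attachment 96-well plates. Next day, test compound (ppm) or vehicle (0.6% acetone final) added; medium replenished every 3–4 days. Mammospheres above size threshold counted per well; triplicate wells, mean ± SD, two-tailed paired t-test versus vehicle.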

[20] = test system: MDA-MB-436; assay: Crystal violet growth assay; type: cell-based, human
Procedure, shortened: as §3

[21] = test system: ALDH1; assay: Aldefluor ALDH1 activity in mammospheres; type: cell-based, human; conditions: MCF-7 primary mammospheres grown with GR-24; vehicle 6%
[22] = test system: BJ fibroblasts; assay: Crystal violet growth assay; type: cell-based; conditions: 0.5 to 10ppm, up to 10 days
Procedure, shortened: as §3

[23] = test system: MDA-MB-231; assay: Crystal violet growth assay; type: cell-based, human
Procedure, shortened: as §3

[24] = test system: MAPKAPK; assay: Immunoblot pT334 MAPKAPK; type: cell-based, human; conditions: MDA-MB-231, SB203580 exposure
Procedure, shortened: as §1

**Q.** `CC1=CC(O/C=C2/C(=O)c3c(c4cc(-c5scc6c5OCCO6)ccc4n3C)C2C)OC1=O` (stereo not drawn) [ST362] was tested. Which “phosphorylation of ATF2” value ([1]; MDA-MB-231, immunoblot, SL treatment 4-8 hours) did it give?
**A.** The value was “induced”.

**Q.** And the “nuclear changes indicative of apoptosis” value [2]?
**A.** The value was “increased nuclear condensation and fragmentation”.

**Q.** And the SubG1/poptosis ([3]; vehicle 0.21)?
**A.** The SubG1/poptosis was 0.72.

**Q.** And the “Cell Cycle Distribution (%) S” value ([3]; vehicle 2.510)?
**A.** The value was 1.580%.

**Q.** And the “Cell Cycle Distribution (%) G2” value ([3]; vehicle 10.17)?
**A.** The value was 12.86%.

**Q.** What about the “Cell Cycle Distribution (%) G1” value ([3]; vehicle 84.25) of the same molecule?
**A.** Its value is 83.42%.

**Q.** And the “IC50 (ppm) at 72hours” value [4]?
**A.** The value was 5.9 ppm.

**Q.** And the “IC50 (ppm) at 72hours” value [5]?
**A.** The value was 8.6 ppm.

**Q.** What about the SubG1/poptosis ([6]; MDA-MB-231, 5 ppm, vehicle 0.41) of the same molecule?
**A.** Its SubG1/poptosis is 4.17.

**Q.** What about the “Cell Cycle Distribution (%) S” value ([6]; MDA-MB-231, 5 ppm, vehicle 13.02) of the same molecule?
**A.** The value was 11.90%.

**Q.** What about the “Cell Cycle Distribution (%) G2” value ([6]; MDA-MB-231, 5 ppm, vehicle 24.08) of the same molecule?
**A.** Its value is 37.93%.

**Q.** And the “Cell Cycle Distribution (%) G1” value ([6]; MDA-MB-231, 5 ppm, vehicle 60.43)?
**A.** The value was 42.17%.

**Q.** What about the “increase in pP38 levels compared to vehicle” value ([7]; MDA-MB-231, 4 hours) of the same molecule?
**A.** Its value is 5 fold.

**Q.** What about the “increase in pP38 levels compared to vehicle” value ([7]; MDA-MB-231, 8 hours) of the same molecule?
**A.** The value was 13 fold.

**Q.** And the “IC50 (ppm) at 72hours” value [8]?
**A.** Its value is over 15 ppm.

**Q.** What about the reduction in viability ([8]; between day 10 and 14 (so in the source)) of the same molecule?
**A.** The reduction in viability was 20%.

**Q.** And the “IC50 (ppm) at 72hours” value [9]?
**A.** Its value is 2.9 ppm.

**Q.** And the “IC50 (ppm) at 72hours” value [10]?
**A.** Its value is 8.1 ppm.

**Q.** And the mammosphere formation ([11]; 1ppm)?
**A.** The mammosphere formation was “significantly inhibited mammosphere formation”.

**Q.** And the mammosphere growth ([11]; 2.5ppm, 7 days)?
**A.** Its mammosphere growth is “able to block mammosphere growth”.

**Q.** What about the “cell viability after 2 hours exposure” value ([12]; SL removed) of the same molecule?
**A.** The value was “No changes in cell viability”.

**Q.** And the “cell viability after 4 hours exposure” value ([12]; SL removed, p<0.01)?
**A.** Its value is “significant decrease in viability”.

**Q.** And the “cell viability after continual exposure (24h) compared to 4 hours exposure” value ([12]; p<0.001)?
**A.** The value was “greater reduction in cell viability”.

**Q.** What about the “mammosphere numbers (≥100μM), percentage of vehicle treated control” value ([13]; 2.5ppm) of the same molecule?
**A.** The value was 6±1.7%.

**Q.** What about the mammosphere morphology ([13]; 5 and 2.5ppm, after 48 hours) of the same molecule?
**A.** The mammosphere morphology was “looser morphology and appeared to be dissociating”.

**Q.** What about the “mammosphere numbers (≥100μM), percentage of vehicle treated control” value ([13]; 5ppm) of the same molecule?
**A.** Its value is 8.3±3.5%.

**Q.** Which results are given for `CC1=C[C@H](O/C=C2/C(=O)O[C@@H]3c4ccccc4C[C@H]23)OC1=O` [GR-24]?
**A.** change in cell cycle distribution [14]: no change; increase in sub-G1/apoptotic fraction compared to vehicle [15]: 3.4 fold; mammosphere viability (% of vehicle control) ([16]; 2.5ppm): 68.6%±12.4; reduction of mammosphere viability ([16]; 5ppm): approximately 80%; mammosphere viability (% of vehicle control) ([16]; 5ppm, control 98.4%± 3.4): 16.4%± 4.6; IC50 of long-term proliferation ([17]; MCF-7, 7 days): 5.7 ppm; IC50 ([17]; read-out: IC50 of long-term proliferation, MCF-7, 7 days): 18.8 µM; increase in sub-G1/apoptotic fraction compared to vehicle ([6]; MDA-MB-231, 10ppm): 4.6 fold; change in subG1 fraction [18]: no change; mammosphere growth ([19]; 2.5ppm): severely attenuated; mammosphere formation ([19]; 5ppm): completely blocked; IC50 of long-term proliferation ([20]; MDA-MB-436, 7 days): 5.2 ppm; IC50 ([20]; read-out: IC50 of long-term proliferation, MDA-MB-436, 7 days): 17.2 µM; ALDH activity (percentage of ALDH positive cells) [21]: 2%; growth compared to vehicle [22]: no significant reduction in growth; mammosphere growth ([11]; 0.5ppm): inhibited to a lesser degree; mammosphere formation ([11]; 1ppm): severely attenuated; mammosphere formation ([11]; 2.5 –5ppm): completely inhibited; IC50 of long-term proliferation ([23]; MDA-MB-231, 7 days): 5.7 ppm; IC50 ([23]; read-out: IC50 of long-term proliferation, MDA-MB-231, 7 days): 18.8 µM

**Q.** What does the source list for `C[S+]([O-])c1ccc(-c2nc(-c3ccncc3)c(-c3ccc(F)cc3)[nH]2)cc1` (stereo not drawn) [SB203580, reference compound]?
**A.** inhibition of ATF2 phosphorylation following SL treatment ([1]; MDA-MB-231, 20 μM to 40 μM): did not inhibit ATF2 phosphorylation; pT334 MAPKAPK phosphorylation [24]: decreased in a dose dependent manner
